Active and inactive are the calls of the source. No cut-off for these calls is given here.
Assays:
[1] = test system: Rattus norvegicus; assay: Anticonvulsant activity in Sprague-Dawley rat model of maximal electroshock-induced seizure assessed as suppression of tonic hind limb extension at 30 mg/kg, po measured at 2 hrs post dose; assay type: functional, organism-based
Procedure, shortened: (§1)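 Rats given 30 mg/kg p.o. and tested by maximal electroshock at 150 mA. Scored as number protected / number tested (4 per group) at 0.25, 0.5, 1, 2 and 4 h after dosing.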

[2] = Neurotoxicity in CF-1 mouse at 30 mg/kg, ip measured after 0.5 hrs by rotarod test; assay type: toxicity, organism-based; conditions: in vivo
Procedure, shortened: (§2)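 Mice dosed i.p. were placed on a 1 in. knurled rod turning at 6 rpm. Toxicity was scored as failure to keep balance for at least 1 min, i.e. falling off three or more times. Results are reported as animals showing toxicity / animals tested at each time point.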

[3] = Neurotoxicity in CF-1 mouse at 300 mg/kg, ip measured after 0.5 hrs by rotarod test; assay type: toxicity, organism-based; conditions: in vivo; procedure, shortened: as §2
[4] = test system: Mus musculus; assay: Anticonvulsant activity in CF-1 mouse model of maximal electroshock-induced seizure assessed as suppression of tonic hind limb extension at 100 mg/kg, ip measured at 1 hr post dose; assay type: functional, organism-based
Procedure, shortened: (§3)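 Mice dosed i.p. and given maximal electroshock at 50 mA. Read-out is protection, reported as number protected / number tested at 0.25, 0.5, 1 and 4 h after dosing.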

[5] = test system: Mus musculus; assay: Anticonvulsant activity in CF-1 mouse model of maximal electroshock-induced seizure assessed as suppression of tonic hind limb extension at 300 mg/kg, ip measured at 4 hrs post dose; assay type: functional, organism-based; procedure, shortened: as §3
[6] = test system: Mus musculus; assay: Anticonvulsant activity in CF-1 mouse model of subcutaneous pentylenetetrazole-induced seizure assessed as reduction in convulsions at 30 mg/kg, ip measured at 4 hrs post dose; assay type: functional, organism-based
Procedure, shortened: (§4)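 Mice dosed i.p., then given pentylenetetrazole 85 mg/kg in 0.9% NaCl s.c. into the posterior midline of the neck. Seizures watched for at least 30 min. Scored as protected / tested at 0.5 and 4 h.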

[7] = Neurotoxicity in Sprague-Dawley rat at 30 mg/kg, po measured after 4 hrs by rotarod test; assay type: toxicity, organism-based; conditions: in vivo
Procedure, shortened: (§5)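 Rat neurotoxicity after i.p. or p.o. dosing was scored as animals impaired / animals tested at each time point. For p.o. dosing, TD50 was obtained by probit analysis.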

[8] = test system: Mus musculus; assay: Anticonvulsant activity in CF-1 mouse model of maximal electroshock-induced seizure assessed as suppression of tonic hind limb extension at 100 mg/kg, ip measured at 0.5 hrs post dose; assay type: functional, organism-based; procedure, shortened: as §3
[9] = test system: Mus musculus; assay: Anticonvulsant activity in CF-1 mouse model of maximal electroshock-induced seizure assessed as suppression of tonic hind limb extension at 30 mg/kg, ip measured at 0.5 hrs post dose; assay type: functional, organism-based; procedure, shortened: as §3
[10] = Neurotoxicity in CF-1 mouse at 30 mg/kg, ip measured after 4 hrs by rotarod test; assay type: toxicity, organism-based; conditions: in vivo; procedure, shortened: as §2
[11] = Neurotoxicity in CF-1 mouse at 300 mg/kg, ip measured after 4 hrs by rotarod test; assay type: toxicity, organism-based; conditions: in vivo; procedure, shortened: as §2
[12] = test system: Mus musculus; assay: Anticonvulsant activity in CF-1 mouse model of subcutaneous pentylenetetrazole-induced seizure assessed as reduction in convulsions at 300 mg/kg, ip measured at 0.5 hrs post dose; assay type: functional, organism-based; procedure, shortened: as §4
[13] = test system: Mus musculus; assay: Anticonvulsant activity in CF-1 mouse model of maximal electroshock-induced seizure assessed as suppression of tonic hind limb extension at 100 mg/kg, ip measured at 4 hrs post dose; assay type: functional, organism-based; procedure, shortened: as §3
[14] = test system: Mus musculus; assay: Anticonvulsant activity in CF-1 mouse model of subcutaneous pentylenetetrazole-induced seizure assessed as reduction in convulsions at 300 mg/kg, ip measured at 4 hrs post dose; assay type: functional, organism-based; procedure, shortened: as §4
[15] = test system: Rattus norvegicus; assay: Anticonvulsant activity in Sprague-Dawley rat model of maximal electroshock-induced seizure assessed as suppression of tonic hind limb extension at 30 mg/kg, po measured at 1 hr post dose; assay type: functional, organism-based; procedure, shortened: as §1
[16] = Neurotoxicity in Sprague-Dawley rat at 30 mg/kg, po measured after 0.25 hrs by rotarod test; assay type: toxicity, organism-based; conditions: in vivo; procedure, shortened: as §5
[17] = test system: Mus musculus; assay: Anticonvulsant activity in CF-1 mouse model of subcutaneous pentylenetetrazole-induced seizure assessed as reduction in convulsions at 100 mg/kg, ip measured at 0.5 hrs post dose; assay type: functional, organism-based; procedure, shortened: as §4
[18] = Neurotoxicity in Sprague-Dawley rat at 30 mg/kg, po measured after 1 hr by rotarod test; assay type: toxicity, organism-based; conditions: in vivo; procedure, shortened: as §5
[19] = test system: Mus musculus; assay: Anticonvulsant activity in CF-1 mouse model of subcutaneous pentylenetetrazole-induced seizure assessed as reduction in convulsions at 100 mg/kg, ip measured at 4 hrs post dose; assay type: functional, organism-based; procedure, shortened: as §4
[20] = test system: Mus musculus; assay: Anticonvulsant activity in CF-1 mouse model of maximal electroshock-induced seizure assessed as suppression of tonic hind limb extension at 30 mg/kg, ip measured at 4 hrs post dose; assay type: functional, organism-based; procedure, shortened: as §3
[21] = test system: Mus musculus; assay: Anticonvulsant activity in CF-1 mouse model of maximal electroshock-induced seizure assessed as suppression of tonic hind limb extension at 300 mg/kg, ip measured at 0.5 hrs post dose; assay type: functional, organism-based; procedure, shortened: as §3
[22] = Neurotoxicity in Sprague-Dawley rat at 30 mg/kg, po measured after 2 hrs by rotarod test; assay type: toxicity, organism-based; conditions: in vivo; procedure, shortened: as §5
[23] = Neurotoxicity in CF-1 mouse at 100 mg/kg, ip measured after 1 hr by rotarod test; assay type: toxicity, organism-based; conditions: in vivo; procedure, shortened: as §2
[24] = Neurotoxicity in Sprague-Dawley rat at 30 mg/kg, po measured after 0.5 hrs by rotarod test; assay type: toxicity, organism-based; conditions: in vivo; procedure, shortened: as §5
[25] = test system: Mus musculus; assay: Anticonvulsant activity in CF-1 mouse model of subcutaneous pentylenetetrazole-induced seizure assessed as reduction in convulsions at 30 mg/kg, ip measured at 0.5 hrs post dose; assay type: functional, organism-based; procedure, shortened: as §4

## Cc1cccc(C)c1OCC(=O)NC(C)CO (stereo not given)
[1]
  Activity: inactive
[2]
  Activity: Non-Toxic
[3]
  Activity: Toxic
[4]
  Activity: inactive
[5]
  Activity: inactive
[6]
  Activity: inactive
[7]
  Activity: Non-Toxic
[8]
  Activity: inactive
[9]
  Activity: inactive
[10]
  Activity: Non-Toxic
[11]
  Activity: Non-Toxic
[12]
  Activity: inactive
[13]
  Activity: inactive
[14]
  Activity: inactive
[15]
  Activity: inactive
[16]
  Activity: Non-Toxic
[17]
  Activity: inactive
[18]
  Activity: Non-Toxic
[19]
  Activity: inactive
[20]
  Activity: inactive
[21]
  Activity: Active
[22]
  Activity: Non-Toxic
[23]
  Activity: Non-Toxic
[24]
  Activity: Non-Toxic
[25]
  Activity: inactive
